Reference: ChEMBL document CHEMBL4406880, “Design, synthesis, and bioactivity of dihydropyrimidine derivatives as kinesin spindle protein inhibitors” (Bioorg Med Chem, 2019)

Assays:
SK-OV-3 = assay: Growth inhibition of human SKOV3 cells assessed as growth percentage at 10 uM incubated for 48 hrs by sulforhodamine B assay relative to control; type: functional; conditions: SK-OV-3, 48 h, read-out: Activity
Method in brief: (§1)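 NCI-60 single-dose screen. Cells were grown in RPMI 1640 with 5% FBS and 2 mM L-glutamine and plated at 5,000–40,000 cells/well. After an overnight preincubation at 37 °C in 5% CO2, compound was added at a final 10 µM from a DMSO stock, with DMSO/PBS controls. After 48 h, cells were TCA-fixed and stained with 0.4% SRB, and absorbance was read at 515 nm. Growth is given as a percentage of untreated control.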

NCI-H322M = assay: Growth inhibition of human NCI-H322M cells assessed as growth percentage at 10 uM incubated for 48 hrs by sulforhodamine B assay relative to control; type: functional; conditions: read-out: Activity
Method in brief: (§2)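 NCI-60 one-dose screen. Cells in RPMI 1640 with 5% FBS and 2 mM L-glutamine, seeded at 5,000–40,000 cells/well according to doubling time, and preincubated overnight at 37 °C, 5% CO2. A time-zero plate was TCA-fixed at drug addition. Compound from DMSO stock, final 10 µM, 48 h; DMSO vehicle controls. Fixation with TCA, 10% final (16% for suspension cells). SRB stain, Tris solubilization, A515. Result given as % growth versus untreated cells.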

MCF7 = assay: Growth inhibition of human MCF7 cells assessed as growth percentage at 10 uM incubated for 48 hrs by sulforhodamine B assay relative to control; type: functional; conditions: MCF7, 48 h, read-out: Activity; method in brief: as §2
NCI-H226 = assay: Growth inhibition of human NCI-H226 cells assessed as growth percentage at 10 uM incubated for 48 hrs by sulforhodamine B assay relative to control; type: functional; conditions: NCI-H226, 48 h, read-out: Activity; method in brief: as §2
NCI-H460 = assay: Growth inhibition of human NCI-H460 cells assessed as growth percentage at 10 uM incubated for 48 hrs by sulforhodamine B assay relative to control; type: functional; conditions: NCI-H460, 48 h, read-out: Activity; method in brief: as §2
NCI-H522 = assay: Growth inhibition of human NCI-H522 cells assessed as growth percentage at 10 uM incubated for 48 hrs by sulforhodamine B assay relative to control; type: functional; conditions: NCI-H522, 48 h, read-out: Activity; method in brief: as §2
U-251 = assay: Growth inhibition of human U251 cells assessed as growth percentage at 10 uM incubated for 48 hrs by sulforhodamine B assay relative to control; type: functional; conditions: U-251, 48 h, read-out: Activity; method in brief: as §1
IGROV-1 = assay: Growth inhibition of human IGROV1 cells assessed as growth percentage at 10 uM incubated for 48 hrs by sulforhodamine B assay relative to control; type: functional; conditions: IGROV-1, 48 h, read-out: Activity; method in brief: as §2
OVCAR-8 = assay: Growth inhibition of human OVCAR8 cells assessed as growth percentage at 10 uM incubated for 48 hrs by sulforhodamine B assay relative to control; type: functional; conditions: OVCAR-8, 48 h, read-out: Activity; method in brief: as §1
[1] = Growth inhibition of human HEK293 cells assessed as cell viability at 100 ug incubated for 48 hrs by MTT assay relative to control; type: cell-based; conditions: read-out: Activity
[2] = Inhibition of kinesin (unknown origin) assessed as reduction in ATPase activity using microtubule as substrate measured for 5 to mins; parameters: species or system Homo sapiens
[3] = Growth inhibition of human HEK293 cells assessed as cell viability at 25 ug incubated for 48 hrs by MTT assay relative to control; type: cell-based; conditions: read-out: Activity
[4] = Growth inhibition of human HEK293 cells assessed as cell viability at 0.39 ug incubated for 48 hrs by MTT assay relative to control; type: cell-based; conditions: read-out: Activity
[5] = Growth inhibition of human HEK293 cells assessed as cell viability at 6.25 ug incubated for 48 hrs by MTT assay relative to control; type: cell-based; conditions: read-out: Activity
HEK293 = assay: Growth inhibition of human HEK293 cells assessed as cell viability incubated for 48 hrs by MTT assay; type: cell-based; parameters: unit not given here
Method in brief: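 HEK 293 normal-cell growth inhibition; measured in triplicate, IC50 reported as mean ± SD.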

[6] = Growth inhibition of human HEK293 cells assessed as cell viability at 1.56 ug incubated for 48 hrs by MTT assay relative to control; type: cell-based; conditions: read-out: Activity

| SMILES | growth at 10 µM (SK-OV-3) | growth at 10 µM (NCI-H322M) | growth at 10 µM (MCF7) | growth at 10 µM (NCI-H226) | growth at 10 µM (NCI-H460) | growth at 10 µM (NCI-H522) | growth at 10 µM (U-251) | growth at 10 µM (IGROV-1) | growth at 10 µM (OVCAR-8) | viability at 48 h, 100 ug [1] | IC50 [2] | viability at 48 h, 25 ug [3] | viability at 48 h, 0.39 ug [4] | viability at 48 h, 6.25 ug [5] | IC50 (HEK293) | viability at 48 h, 1.56 ug [6] |
| --- | --- | --- | --- | --- | --- | --- | --- | --- | --- | --- | --- | --- | --- | --- | --- | --- |
| CC1=C(C(=O)OC(C)C)C(c2ccc3c(c2)OCO3)NC(=O)N1 (racemic) | 105% | 113% | 96.5% | 101% | 110% | 91.1% | 100% | 101% | 100% |  |  |  |  |  |  |  |
| CC(=O)C1=C(C)NC(=O)NC1c1ccc2c(c1)OCO2 (racemic) | 103% | 104% | 96.9% | 99.6% | 114% | 91.1% | 100% | 103% | 103% |  |  |  |  |  |  |  |
| CC1=C(C(=O)c2ccccc2)C(c2ccc3c(c2)OCO3)NC(=S)N1 (racemic) | 51.6% | 67.7% | 22% | 66.5% | 8.05% | 38.3% | 37.5% | 46.1% | 46.7% | 46% | 10.7 µM | 57.9% | 86.8% | 69.9% | 62.02 | 79.5% |
| CC1=C(C(=O)OC(C)C)C(c2ccc3c(c2)OCO3)NC(=S)N1 (racemic) | 105% | 108% | 98.7% | 84.1% | 110% | 86.4% | 102% | 99.9% | 102% |  |  |  |  |  |  |  |
| CC(=O)C1=C(C)NC(=S)NC1c1ccc2c(c1)OCO2 (racemic) | 102% | 112% | 103% | 102% | 109% | 92.3% | 98.2% | 104% | 103% |  |  |  |  |  |  |  |
| O=C1C2=C(NC(=S)NC2c2ccc3c(c2)OCO3)c2ccccc21 (racemic) | 103% | 106% | 96.8% | 92.6% | 111% | 91.5% | 97.8% | 104% | 102% |  |  |  |  |  |  |  |
| CC(=O)N1C(=S)NC(C)=C(C(=O)OCC(C)C)C1c1ccc2c(c1)OCO2 (racemic) | 100% | 102% | 104% | 94.6% | 105% | 74.9% | 87.5% | 112% | 95.9% |  |  |  |  |  |  |  |
| CC1=C(C(=O)OCC(C)C)C(c2ccc3c(c2)OCO3)NC(=O)N1 (racemic) | 108% | 115% | 101% | 93.1% | 113% | 91.1% | 99.8% | 94.8% | 103% |  |  |  |  |  |  |  |
| CC1=C(C(=O)c2ccccc2)C(c2ccc3c(c2)OCO3)NC(=O)N1 (racemic) | 109% | 99.5% | 97.5% | 97.4% | 114% | 90.3% | 96.5% | 90.6% | 99.3% |  |  |  |  |  |  |  |
| O=C1NC2=C(C(=O)c3ccccc32)C(c2ccc3c(c2)OCO3)N1 (racemic) | 104% | 111% | 96.5% | 102% | 113% | 90.7% | 100% | 104% | 102% |  |  |  |  |  |  |  |
| COCCOC(=O)C1=C(C)NC(=O)NC1c1ccc2c(c1)OCO2 (racemic) | 98.8% | 107% | 96.8% | 98% | 105% | 91.8% | 98.3% | 103% | 99.3% |  |  |  |  |  |  |  |
| CC1=C(C(=O)OCc2ccccc2)C(c2ccc3c(c2)OCO3)NC(=O)N1 (racemic) | 105% | 104% | 101% | 95.9% | 109% | 87.7% | 99.5% | 97.2% | 101% |  |  |  |  |  |  |  |
| CC1(C)CC(=O)C2=C(C1)NC(=O)NC2c1ccc2c(c1)OCO2 (racemic) | 112% | 105% | 98.3% | 109% | 117% | 93.9% | 103% | 97.9% | 104% | 43.5% | 3.95 µM | 50.9% | 78% | 60.1% | 33.2 | 71.5% |
| CC(=O)N1C(=S)NC(C)=C(C(=O)OC(C)C)C1c1ccc2c(c1)OCO2 (racemic) | 104% | 99.5% | 97.2% | 94.8% | 110% | 78% | 92.6% | 106% | 96.4% |  |  |  |  |  |  |  |
| COCCOC(=O)C1=C(C)NC(=S)NC1c1ccc2c(c1)OCO2 (racemic) | 103% | 101% | 89.6% | 90.2% | 112% | 94.3% | 104% | 105% | 102% |  |  |  |  |  |  |  |
| CC1=C(C(=O)OCC(C)C)C(c2ccc3c(c2)OCO3)NC(=S)N1 (racemic) | 106% | 117% | 98.6% | 97.1% | 110% | 82.2% | 97.4% | 97.9% | 102% |  |  |  |  |  |  |  |
| CC(=O)C1=C(C)Nc2nc3ccccc3n2C1c1ccc2c(c1)OCO2 (racemic) | 106% | 98.1% | 96.4% | 103% | 112% | 73% | 95.7% | 106% | 98.6% | 36.6% | 14.1 µM | 48.6% | 77.4% | 59% | 19.3 | 70.7% |
| COCCOC(=O)C1=C(C)NC(=S)N(C(C)=O)C1c1ccc2c(c1)OCO2 (racemic) | 97% | 101% | 102% | 96.6% | 104% | 91.6% | 94.8% | 106% | 99.3% |  |  |  |  |  |  |  |
| CC1=C(C(=O)OCc2ccccc2)C(c2ccc3c(c2)OCO3)NC(=S)N1 (racemic) | 109% | 95.1% | 86.8% | 95.8% | 96.7% | 89.5% | 95.8% | 97.6% | 97.5% |  |  |  |  |  |  |  |
